# Measurements taken from PubChem BioAssay.
# The source made the active and inactive calls.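 How the source made its calls, unless noted: active means NADPH fluorescence slope more negative than the mean of all samples by about 3 SD, 99.7% confidence; inactive means the rest.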 Where a SMILES comes first, the peptide text is derived from it. The star is where a group is joined. Boc = CC(C)(C)OC(=O)*
# Tests used:
# [1] = inhibitors of TNFa-induced NFkB p65 translocation, primary screen, imaging, HUVEC, MLSMR starter and 10KST1 sets (AID 438;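 active means inhibition above 20% together with a positive visual image hit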;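 further: compound added about 3h40 before a 20 min TNFalpha stimulation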;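 on inhibition: signal is the nuclear over cytoplasmic p65 intensity ratio per well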); details: HUVEC TNFa-induced p65 nuclear translocation; cell count: measured here: nuclei count (cytotoxicity indicator), at 2.08 µM; inhibition: at 2 µM, stronger effect = higher value, 0% TNFa-plus-vehicle, 100% no-TNFa wells
# [2] = reduction of polyQ htt aggregates in cells – imaging, exon1htt(103Q)mCFP cells, high-content imaging, primary screen (AID 483;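 active means visual image review flags a hit and inhibition of aggregation exceeds 20%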;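 further: compound exposure lasted 3 days before fixation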;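 on nuclei count: percent of the per-plate median nuclei count of sample wells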); details: exon1htt(103Q)mCFP cell line, aggregate imaging, at 2 µM; inhibition of aggregation: stronger effect = higher value; nuclei count: measured here: cell count, toxicity
# [3] = endothelial E-selectin expression blockers – imaging, HUVEC, immunofluorescence, MLSMR starter and 10KST1 sets, primary screen (AID 487;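 active means visually confirmed hit in the image check and inhibition above 20%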;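 on inhibition: signal is fraction of cell area covered by stained E-selectin grains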;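 on nuclei count: 100% = median nuclei count of all wells on the same plate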); details: HUVEC TNFalpha-induced E-selectin immunofluorescence imaging, at 2 µM; inhibition: stronger effect = higher value; nuclei count: measured here: cell number, toxicity
# [4] = biological target: Voltage-gated potassium channel subunit beta-2 (Rattus norvegicus) (UniProt P62483); experiment: inhibitors of rat Kvbeta2 reductase activity – biochemical, NADPH fluorescence, primary screen (AID 622;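 active means fluorescence slope higher than the sample average by over 3 SD, cut at about -0.22 in these data, passing the limit was not always enough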;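 further: slope of raw intensity against log time taken from 70 to 1610 s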); details: recombinant KvBeta, 4-cyanobenzaldehyde reduction, at 10 µM, stronger effect = higher value
# [5] = biological target: Voltage-gated potassium channel subunit beta-2 (Rattus norvegicus) (UniProt P62483); experiment: enhancers of rat Kvbeta2 NADPH turnover – biochemical, NADPH fluorescence, primary screen (AID 623); details: Recombinant KvBeta, NADPH fluorescence decrease slope, 10 min; at 10 µM; stronger effect = lower value;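 further: fluorescence intensity change per second fitted from 20 to 320 s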
# [6] = biological target: Muscarinic acetylcholine receptor M4 (Homo sapiens) (UniProt P08173); experiment: M4-linked GIRK flux change, two-sided – cell-based, HEK293 M4/GIRK, thallium flux, BTC-AM, M4 allosteric agonist project, primary screen (AID 625;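 active means fluorescence slope after compound addition differing from the mean of all tested samples at 99.7% confidence, mostly higher but some lower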;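 further: thallium influx through GIRK channels coupled to M4 in HEK293 cells with BTC-AM dye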); details: at 10 µM, actives lie on both sides
# In short: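 Material: M4/GIRK1/GIRK2 stable HEK293 cell line. Medium: pH 7.3 thallium assay buffer. Dosing: single compound concentration, 10 µM final. Schedule: 1 h dye loading, 2 min kinetic read. Measured by: kinetic fluorescence with BTC-AM dye. Read-out: post-addition slope, 15–24 s, of baseline-normalized fluorescence. Benchmarks: carbachol and DMSO controls.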
# [7] = blockers of RIG-like receptor reporter activation – cell-based, Sendai virus stimulus, luciferase, 10K MLSCN set, TLR/RLR signaling modifier project, primary screen (AID 602276;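 active means inhibition at or above 50% at 10 µM; inactive means inhibition below 50%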;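 further: firefly luciferase from ISG56 promoter only with Renilla not read in this screen; 0% = Sendai virus plus DMSO and 100% = medium plus DMSO without virus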); details: HEK293 RL24 IRF3 luciferase reporter, at 10 µM, stronger effect = higher value
# [8] = TLR3 IRF3 reporter activation blockers – cell-based, poly I:C stimulus, luciferase, 10K MLSCN set, primary screen (AID 602277;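 active means inhibition of the reporter signal at or above 50%; inactive means inhibition below 50%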); details: HEK293-TLR3 RL24 IRF3 luciferase reporter, at 10 µM, stronger effect = higher value
# Sequence of Muscarinic acetylcholine receptor M4 (Homo sapiens) (P08173 whole entry, looked up): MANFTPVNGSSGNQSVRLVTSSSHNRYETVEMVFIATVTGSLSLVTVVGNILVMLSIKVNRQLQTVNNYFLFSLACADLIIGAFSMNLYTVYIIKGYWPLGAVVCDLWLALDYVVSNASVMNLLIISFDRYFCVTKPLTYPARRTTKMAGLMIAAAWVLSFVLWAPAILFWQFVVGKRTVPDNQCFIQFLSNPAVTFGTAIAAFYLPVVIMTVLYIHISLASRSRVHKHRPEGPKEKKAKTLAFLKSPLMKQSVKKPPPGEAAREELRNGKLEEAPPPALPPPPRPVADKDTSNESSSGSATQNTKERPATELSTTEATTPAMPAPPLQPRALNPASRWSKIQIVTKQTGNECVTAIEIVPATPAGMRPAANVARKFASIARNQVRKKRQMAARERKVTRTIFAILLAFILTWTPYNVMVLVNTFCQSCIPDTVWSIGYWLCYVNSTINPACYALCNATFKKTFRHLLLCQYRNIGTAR
# Sequence of Voltage-gated potassium channel subunit beta-2 (Rattus norvegicus) (P62483 whole entry, looked up): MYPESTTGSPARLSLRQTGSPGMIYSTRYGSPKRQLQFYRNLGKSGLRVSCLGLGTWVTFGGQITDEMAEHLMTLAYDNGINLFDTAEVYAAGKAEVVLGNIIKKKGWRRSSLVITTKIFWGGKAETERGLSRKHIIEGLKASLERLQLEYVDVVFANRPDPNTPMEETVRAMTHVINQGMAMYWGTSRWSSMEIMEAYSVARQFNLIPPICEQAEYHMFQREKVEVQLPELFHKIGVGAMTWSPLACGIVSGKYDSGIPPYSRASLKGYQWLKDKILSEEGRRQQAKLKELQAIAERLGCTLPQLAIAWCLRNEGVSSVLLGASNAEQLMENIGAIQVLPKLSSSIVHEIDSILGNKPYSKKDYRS
SMILES,cell count [1],inhibition [1],inhibition of aggregation [2],nuclei count [2] [%],inhibition [3],nuclei count [3] [%],fluorescence slope [4],NADPH fluorescence slope [5],fluorescence slope [6],inhibition [7],inhibition [8]
O=S(=O)(NCCc1ccccc1F)c1cccc(S(=O)(=O)N2CCOCC2)c1,434,5.7% (inactive),6.4% (inactive),105,-14.8% (inactive),110,-0.584 (inactive),1.5e-06 (inactive),0.00428 (inactive),9.49% (inactive),13% (inactive)
Cn1c(NCc2cccc(Br)c2)nc2ccccc21,337,-4.7% (inactive),3% (inactive),103,-6.9% (inactive),139,-0.528 (inactive),-2.6e-05 (inactive),0.00491 (inactive),8.28% (inactive),14.2% (inactive)
CC(C)(C)OC(=O)N1CCCC1C(=O)N1CCCC1C(=O)N1CCCC1C(=O)O (stereo not drawn) (Boc-Pro-Pro-Pro-OH; configuration not given here),302,-6.9% (inactive),4.5% (inactive),49.1,-59.4% (inactive),102,-0.571 (inactive),-4.7e-05 (inactive),0.00689 (inactive),5.97% (inactive),15.3% (inactive)
CCOC(=O)CSc1cn2c(n1)CCC2,547,-10.9% (inactive),14.3% (inactive),66.8,-25.8% (inactive),89.1,-0.595 (inactive),1.5e-05 (inactive),0.00761 (inactive),-11.5% (inactive),-11.4% (inactive)
CCOC(=O)c1c(C)oc2c1c(C=NCc1ccccn1)c(O)c1ccccc12,738,4.7% (inactive),7.3% (inactive),84.9,-112% (inactive),124,-0.322 (inactive),-2.5e-05 (inactive),0.00123 (inactive),8.4% (inactive),29.2% (inactive)
Cc1cccn2c(=O)c3cc(C#N)c(=O)n(CCCN4CCOCC4)c3nc12,519,1% (inactive),15.5% (inactive),71.7,-24.9% (inactive),173,-0.153 (inactive),-1.6e-05 (inactive),0.00481 (inactive),11.2% (inactive),40.1% (inactive)
Cc1ccc(S(=O)(=O)NCCCNC(=O)N2CCOCC2)cc1,769,-4.3% (inactive),1.3% (inactive),104,-103% (inactive),129,-0.461 (inactive),-4.9e-05 (inactive),0.00502 (inactive),17.8% (inactive),16.7% (inactive)
COCCNC(=O)c1ccc(Cl)c(Cl)c1,283,-9.1% (inactive),-23.9% (inactive),119,4.3% (inactive),116,-0.486 (inactive),-4.2e-05 (inactive),0.00569 (inactive),-9.14% (inactive),-8.45% (inactive)
COc1cccc(-c2cc(C(=O)N3CCCc4ccccc43)no2)c1,406,-23% (inactive),-4.7% (inactive),102,-13.2% (inactive),94.5,-0.217 (inactive),-1.8e-05 (inactive),0.00726 (inactive),0.639% (inactive),-88.4% (inactive)
COCCn1c(=O)[nH]c2cc(C(=O)NCc3cccnc3)ccc2c1=O,744,3.8% (inactive),7.4% (inactive),93.8,56.4% (active),102,-0.302 (inactive),-4.8e-05 (inactive),0.00755 (inactive),10.8% (inactive),13.4% (inactive)
COc1ccccc1CNC(=O)CCn1c(=O)[nH]c2ccsc2c1=O,504,1.1% (inactive),6.6% (inactive),111,9.6% (inactive),110,-0.266 (inactive),-3e-05 (inactive),0.0062 (inactive),16.6% (inactive),-5.76% (inactive)
COC(=O)c1ccccc1S(=O)(=O)N(Cc1cc2cc3c(cc2[nH]c1=O)OCO3)C1CCCCC1,532,-3.6% (inactive),-4.8% (inactive),134,-71.1% (inactive),161,-0.487 (inactive),-9.9e-05 (inactive),0.00583 (inactive),-3.7% (inactive),-14.5% (inactive)
CN1C(=O)CSc2ccc(NC(=O)N3CCN(c4ccccn4)CC3)cc21,589,-16.4% (inactive),-49% (inactive),76.7,-57.6% (inactive),112,-0.455 (inactive),8e-05 (inactive),0.00601 (inactive),-6.76% (inactive),21.6% (inactive)
O=C(CN1C(=O)C2CC=C(Cl)CC2C1=O)Nc1ccc(C(=O)O)cc1 (stereo not drawn),442,3.4% (inactive),10.1% (inactive),110,-205% (inactive),122,-0.569 (inactive),-7.9e-05 (inactive),0.00409 (inactive),19.2% (inactive),20.6% (inactive)
CCN1C(=O)/C(=C/N2CCc3ccccc32)SC1=S,382,1.8% (inactive),-22.3% (inactive),117,-1.2% (inactive),100,-0.403 (inactive),-2.8e-05 (inactive),0.00654 (inactive),-26.3% (inactive),-99.1% (inactive)
Oc1cnc2ccccc2c1CN1CCOCC1,354,0.4% (inactive),-24.9% (inactive),111,-45.2% (inactive),80.9,-0.542 (inactive),-1.4e-05 (inactive),0.0061 (inactive),18% (inactive),10.3% (inactive)
COc1cccc2cc(C(=O)Nc3cccnc3N3CCOCC3)c(=O)oc12,348,-10.5% (inactive),-13.5% (inactive),48.9,-32.3% (inactive),98.9,-0.573 (inactive),1.5e-05 (inactive),0.00618 (inactive),10.7% (inactive),4.05% (inactive)
Cc1ccc(NC(=O)C2CCCNC2=O)nc1 (stereo not drawn),265,-2.2% (inactive),5.8% (inactive),86.6,-48.5% (inactive),82.2,-0.448 (inactive),-4.9e-05 (inactive),0.00534 (inactive),2.07% (inactive),-1.11% (inactive)
Cc1cc(C)c2c(=O)[nH]c(=O)n(Cc3ccccc3)c2n1,303,20% (inactive),-9.7% (inactive),114,0.6% (inactive),103,-0.53 (inactive),2.6e-05 (inactive),0.00637 (inactive),16.5% (inactive),27.4% (inactive)
Cc1ccccc1NC(=O)c1ccc(NC(=O)c2ccco2)cc1,423,-1% (inactive),10.9% (inactive),116,-30.5% (inactive),113,-0.462 (inactive),-2.6e-05 (inactive),0.00647 (inactive),-7.81% (inactive),-35.1% (inactive)
CCC(=O)c1ccc(OCC(=O)N2CCc3cc(OC)c(OC)cc3C2)cc1,369,10.8% (inactive),17.3% (inactive),91.3,25.9% (inactive),99.5,-0.577 (inactive),-4.3e-05 (inactive),0.00901 (inactive),3.27% (inactive),12.3% (inactive)
COCCNC(=O)c1ccc2c(c1)nc(C)n2-c1cccc(F)c1,292,19.4% (inactive),-2% (inactive),99.8,-16.6% (inactive),98.7,-0.572 (inactive),-3.3e-05 (inactive),0.00562 (inactive),15.5% (inactive),17.5% (inactive)
CCn1c(SCC(=O)NCCc2ccc(Cl)cc2)nnc1-c1cccs1,616,6.9% (inactive),25.3% (inactive),69.4,-11.2% (inactive),106,-0.572 (inactive),-5e-05 (inactive),0.00799 (inactive),-15.7% (inactive),-13.3% (inactive)
Nc1ncnc2nc(SCCN3CCCCC3)[nH]c12,189,-0.7% (inactive),5% (inactive),90.8,-0.1% (inactive),92.4,-0.545 (inactive),-3.4e-05 (inactive),0.00574 (inactive),17.8% (inactive),10.9% (inactive)
Cc1ccc(-c2nnc(-c3ccc(Br)cc3)o2)o1,454,0.5% (inactive),-10.6% (inactive),116,-31.4% (inactive),102,-0.389 (inactive),-3e-05 (inactive),0.00923 (inactive),-38.9% (inactive),-108% (inactive)
Cc1cc(C)cc(NS(=O)(=O)c2ccc3[nH]cc(C(=O)NCc4ccco4)c(=O)c3c2)c1,416,1.5% (inactive),3.8% (inactive),99.9,-19.7% (inactive),97.7,-0.57 (inactive),-4.7e-05 (inactive),0.00555 (inactive),39.5% (inactive),49.1% (inactive)
COCC(=O)N(Cc1nc2ccccc2c(=O)[nH]1)Cc1cccs1,608,-5.4% (inactive),-6.1% (inactive),105,-64.2% (inactive),114,-0.557 (inactive),-3e-05 (inactive),0.00566 (inactive),20.3% (inactive),22.3% (inactive)
CCN(CC)C(=O)CSc1nc2ccc(NC(=O)CSc3nccn3C)cc2s1,729,-2.4% (inactive),-36.9% (inactive),116,19.3% (inactive),94.3,-0.577 (inactive),-1.3e-05 (inactive),0.00661 (inactive),-9.79% (inactive),-19.1% (inactive)
